Measurements reported in ChEMBL document CHEMBL1146375, “Synthetic studies on novel benzimidazolopeptides with antimicrobial, cytotoxic and anthelmintic potential” (2007).
Values after ≈ are worked out from the molar mass of the structure shown. Residues, ends and D or L forms follow the SMILES beside them. *: point of attachment. X1 = Cc1cc2nc(-c3ccc(O)c(C(=O)*)c3)[nH]c2cc1C

How the values were obtained:
Trichophyton benhamiae [1] = experiment: Antifungal activity against Trichophyton mentagrophytes MUCC 665 after 48 hrs by tube dilution method; assay type: functional, Arthroderma benhamiae
Outline: (§1)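 Tube dilution MIC as for bacteria (seven concentrations, 200–3.1 […]), with DMSO in place of DMF. Tubes inoculated with fungal culture and incubated 48 h at 37 °C. MIC read from presence or absence of growth.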

[2] = Growth inhibition of EAC cells after 3 hrs; assay type: functional; conditions: Mus musculus, Ehrlich
Outline: (§2)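 DLA and EAC cells passaged intraperitoneally in albino mice, harvested after 15–20 days and adjusted to 1 × 10⁶ cells/mL. Dilutions in Dulbecco's medium (500–31.25, some down to 3.91 µg/mL; 5-FU reference) mixed 1:1 with cells and held 3 h at 37 °C. Trypan blue exclusion gave % growth inhibition; CTC50 by graphical extrapolation.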

Staphylococcus aureus [3] = experiment: Antibacterial activity against Staphylococcus aureus NCIM 2079 after 18 hrs by tube dilution method; assay type: functional; conditions: NCIM 2079, 18 h
Outline: (§3)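 Tube dilution MIC. Stock diluted in sterile broth to seven concentrations from 200 to 3.1 […]. Each tube inoculated with one loopful of test bacterium and incubated 18 h at 37 °C. MIC read from presence or absence of growth.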

Eudrilus [4] = experiment: Anthelmintic activity against Eudrilus sp. assessed as mean paralyzing time; assay type: functional
Outline: (§4)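 Earthworms exposed to test suspensions at 2 mg mL^-1 (0.2% w/v), made by triturating compound with Tween 80 (0.5%) and distilled water, then mechanically stirred 30 min. Mebendazole suspension prepared alike as reference. Paralysis and death times recorded; death confirmed by no movement in 50 °C water. Means from triplicate sets.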

[5] = Growth inhibition of EAC cells at 62.5 ug/mL after 3 hrs; assay type: functional; conditions: Mus musculus, Ehrlich; outline: as §2
Trichophyton benhamiae [6] = experiment: Antifungal activity against Trichophyton mentagrophytes MUCC 665 after 48 hrs by disc diffusion method; assay type: functional, Arthroderma benhamiae
Outline: (§5)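 Agar well diffusion on plates inoculated with spore suspension in normal saline from cultures on Sabouraud's broth. Wells punched and loaded with test samples or griseofulvin at 10 mg mL^-1, with DMSO as negative control. Incubated 48 h at 37 °C.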

[7] = Growth inhibition of DLA cells at 31.25 ug/mL after 3 hrs; assay type: functional; conditions: Mus musculus; outline: as §2
Escherichia coli [8] = experiment: Antibacterial activity against Escherichia coli NCIM 2065 after 18 hrs by disc diffusion method; assay type: functional
Outline: (§6)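 Modified Kirby-Bauer disc diffusion. Plates inoculated with spore suspension (about 6 × 10⁴ spores mL^-1). Sterile 6 mm paper discs carried test samples at 10 mg mL^-1; ciprofloxacin disc as reference, DMF disc as negative control. Plates held 18 h at 37 °C. Inhibition zone diameters (mm) averaged over triplicate sets.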

[9] = Growth inhibition of EAC cells at 7.81 ug/mL after 3 hrs; assay type: functional; conditions: Mus musculus, Ehrlich; outline: as §2
Bacillus subtilis [10] = experiment: Antibacterial activity against Bacillus subtilis NCIM 2063 after 18 hrs by tube dilution method; assay type: functional; conditions: NCIM 2063, 18 h; outline: as §3
Staphylococcus aureus [11] = experiment: Antibacterial activity against Staphylococcus aureus NCIM 2079 after 18 hrs by disc diffusion method; assay type: functional; outline: as §6
Aspergillus niger = experiment: Antifungal activity against Aspergillus niger MUCC 177 after 48 hrs by disc diffusion method; assay type: functional; outline: as §5
[12] = Growth inhibition of DLA cells at 3.91 ug/mL after 3 hrs; assay type: functional; conditions: Mus musculus; outline: as §2
Bacillus subtilis [13] = experiment: Antibacterial activity against Bacillus subtilis NCIM 2063 after 18 hrs by disc diffusion method; assay type: functional; outline: as §6
Microsporum audouinii [14] = experiment: Antifungal activity against Microsporum audouinii MUCC 545 after 48 hrs by tube dilution method; assay type: functional; outline: as §1
[15] = Growth inhibition of DLA cells at 62.5 ug/mL after 3 hrs; assay type: functional; conditions: Mus musculus; outline: as §2
[16] = Growth inhibition of EAC cells at 3.91 ug/mL after 3 hrs; assay type: functional; conditions: Mus musculus, Ehrlich; outline: as §2
Eudrilus [17] = experiment: Anthelmintic activity against Eudrilus sp. assessed as mean death time; assay type: functional
Outline: (§7)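 Earthworms exposed to test suspensions at 2 mg mL−1, prepared by triturating compound with Tween 80 (0.5%) and distilled water, stirring 30 min, then diluting to 0.2% w/v. Mebendazole suspension was made the same way. Death was confirmed by moving worms into 50 °C warm water and looking for movement. Mean death time (min) taken from triplicate sets.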

Microsporum audouinii [18] = experiment: Antifungal activity against Microsporum audouinii MUCC 545 after 48 hrs by disc diffusion method; assay type: functional; outline: as §5
Pontoscolex corethrurus [19] = experiment: Anthelmintic activity against Pontoscolex corethrurus ICARBC 408 assessed as mean paralyzing time; assay type: functional; outline: as §4
[20] = Growth inhibition of DLA cells after 3 hrs; assay type: functional; conditions: Mus musculus; outline: as §2
Pseudomonas aeruginosa [21] = experiment: Antibacterial activity against Pseudomonas aeruginosa NCIM 2034 after 18 hrs by tube dilution method; assay type: functional; conditions: NCIM 2034, 18 h; outline: as §3
[22] = Growth inhibition of DLA cells at 7.81 ug/mL after 3 hrs; assay type: functional; conditions: Mus musculus; outline: as §2
Pseudomonas aeruginosa [23] = experiment: Antibacterial activity against Pseudomonas aeruginosa NCIM 2034 after 18 hrs by disc diffusion method; assay type: functional; outline: as §6
Candida albicans [24] = experiment: Antifungal activity against Candida albicans MUCC 29 after 48 hrs by disc diffusion method; assay type: functional; outline: as §5
[25] = Growth inhibition of DLA cells at 15.63 ug/mL after 3 hrs; assay type: functional; conditions: Mus musculus; outline: as §2
Pontoscolex corethrurus [26] = experiment: Anthelmintic activity against Pontoscolex corethrurus ICARBC 408 assessed as mean death time; assay type: functional; outline: as §7
[27] = Growth inhibition of EAC cells at 31.25 ug/mL after 3 hrs; assay type: functional; conditions: Mus musculus, Ehrlich; outline: as §2
[28] = Anthelmintic activity against Megascoplex konkanensis ICARBC 211 assessed as mean death time; assay type: functional; outline: as §4
[29] = Anthelmintic activity against Megascoplex konkanensis ICARBC 211 assessed as mean paralyzing time; assay type: functional; outline: as §4
[30] = Growth inhibition of EAC cells at 15.63 ug/mL after 3 hrs; assay type: functional; conditions: Mus musculus, Ehrlich; outline: as §2
Escherichia coli [31] = experiment: Antibacterial activity against Escherichia coli NCIM 2065 after 18 hrs by tube dilution method; assay type: functional; conditions: NCIM 2065, 18 h
Candida albicans [32] = experiment: Antifungal activity against Candida albicans MUCC 29 after 48 hrs by tube dilution method; assay type: functional; outline: as §1
[33] = Growth inhibition of EAC cells at 500 ug/mL after 3 hrs; assay type: functional; conditions: Mus musculus, Ehrlich; outline: as §2
[34] = Growth inhibition of EAC cells at 250 ug/mL after 3 hrs; assay type: functional; conditions: Mus musculus, Ehrlich; outline: as §2

SMILES | MIC (Trichophyton benhamiae [1]) | CC50 [2] | MIC (Staphylococcus aureus [3]) | Time (Eudrilus [4]) | inhibition at 62.5 µg/mL [5] | inhibition zone (IZ) (Trichophyton benhamiae [6]) | inhibition at 31.25 µg/mL [7] | inhibition zone (IZ) (Escherichia coli [8]) | inhibition at 7.81 µg/mL [9] | MIC (Bacillus subtilis [10]) | inhibition zone (IZ) (Staphylococcus aureus [11]) | inhibition zone (IZ) (Aspergillus niger) | inhibition at 3.91 µg/mL [12] | inhibition zone (IZ) (Bacillus subtilis [13]) | inhibition at 62.5 µg/mL [15] | inhibition at 3.91 µg/mL [16] | CC50 [20] | inhibition at 7.81 µg/mL [22] | inhibition at 15.63 µg/mL [25] | inhibition at 15.63 µg/mL [30] | also measured
Cc1cc2nc(-c3ccc(O)c(C(=O)NCC(=O)N[C@@H](Cc4c[nH]c5ccccc45)C(=O)NCC(=O)N[C@@H](Cc4cnc[nH]4)C(=O)O)c3)[nH]c2cc1C (X1-GWGH-OH) | 6 µg/mL (≈ 8.34 µM) | 12 µM | 12.5 µg/mL (≈ 17.4 µM) | 10.89 min | 100% | 16 mm | 100% | 18 mm | 46.4% | 6 µg/mL (≈ 8.34 µM) | 10 mm | 16 mm | 44.7% | 14 mm | 100% | 10.7% | 6.15 µM | 60.5% | 81.6% | 75% | MIC (Microsporum audouinii [14]): 6 µg/mL (≈ 8.34 µM); Time (Eudrilus [17]): 19.83 min; inhibition zone (IZ) (Microsporum audouinii [18]): 11 mm; Time (Pontoscolex corethrurus [19]): 12.22 min; MIC (Pseudomonas aeruginosa [21]): 6 µg/mL (≈ 8.34 µM); inhibition zone (IZ) (Pseudomonas aeruginosa [23]): 24 mm; inhibition zone (IZ) (Candida albicans [24]): 20 mm; Time (Pontoscolex corethrurus [26]): 24.52 min; inhibition at 31.25 µg/mL [27]: 92.8%; TIME [28]: 0.289 h; TIME [29]: 0.155 h; MIC (Escherichia coli [31]): 12.5 µg/mL (≈ 17.4 µM); MIC (Candida albicans [32]): 6 µg/mL (≈ 8.34 µM)
O=c1[nH]cc(F)c(=O)[nH]1 [FLUOROURACIL] |  | 90.5 µM |  |  |  |  | 100% |  | 32.1% |  |  |  | 42.1% |  | 100% | 17.9% | 37.4 µM | 65.8% | 73.7% | 60.7% | inhibition at 500 µg/mL [33]: 100%; inhibition at 250 µg/mL [34]: 100%
COC(=O)[C@H](Cc1cnc[nH]1)NC(=O)CNC(=O)[C@H](Cc1c[nH]c2ccccc12)NC(=O)CNC(=O)c1cc(-c2nc3cc(C)c(C)cc3[nH]2)ccc1O (X1-GWGH-OMe) | 6 µg/mL (≈ 8.18 µM) | 18.9 µM | 12.5 µg/mL (≈ 17 µM) | 11.06 min | 100% | 15 mm | 86.8% | 17 mm | 35.7% | 6 µg/mL (≈ 8.18 µM) | 9 mm | 15 mm | 26.3% | 12 mm | 100% | 7.14% | 15.3 µM | 44.7% | 55.3% | 53.6% | MIC (Microsporum audouinii [14]): 6 µg/mL (≈ 8.18 µM); Time (Eudrilus [17]): 20.94 min; inhibition zone (IZ) (Microsporum audouinii [18]): 10 mm; Time (Pontoscolex corethrurus [19]): 14.34 min; MIC (Pseudomonas aeruginosa [21]): 6 µg/mL (≈ 8.18 µM); inhibition zone (IZ) (Pseudomonas aeruginosa [23]): 23 mm; inhibition zone (IZ) (Candida albicans [24]): 17 mm; Time (Pontoscolex corethrurus [26]): 26.21 min; inhibition at 31.25 µg/mL [27]: 71.4%; TIME [28]: 0.291 h; TIME [29]: 0.157 h; MIC (Escherichia coli [31]): 12.5 µg/mL (≈ 17 µM); MIC (Candida albicans [32]): 6 µg/mL (≈ 8.18 µM)
